Experimental data published in ChEMBL document CHEMBL5705890, “Antitumor activity of an allosteric inhibitor of centromere-associated protein-E” (Proc Natl Acad Sci U S A, 2010).

How the values were obtained:
[1] = Anticancer activity against human TE 381.T cells assessed as cell doubling measured for 72 hrs by DAPI staining based analysis; format: functional
[2] = tested on: NCI-H630; test: Anticancer activity against human NCI-H630 cells assessed as cell growth inhibition measured after 72 hrs by DAPI staining based analysis; format: functional
[3] = target: Centromere-associated protein E (Homo sapiens, UniProt Q02224, T183A); test: Binding affinity to human CENP-E T183A mutant assessed as inhibition constant
Sequence of Centromere-associated protein E (Q02224 whole entry T183A): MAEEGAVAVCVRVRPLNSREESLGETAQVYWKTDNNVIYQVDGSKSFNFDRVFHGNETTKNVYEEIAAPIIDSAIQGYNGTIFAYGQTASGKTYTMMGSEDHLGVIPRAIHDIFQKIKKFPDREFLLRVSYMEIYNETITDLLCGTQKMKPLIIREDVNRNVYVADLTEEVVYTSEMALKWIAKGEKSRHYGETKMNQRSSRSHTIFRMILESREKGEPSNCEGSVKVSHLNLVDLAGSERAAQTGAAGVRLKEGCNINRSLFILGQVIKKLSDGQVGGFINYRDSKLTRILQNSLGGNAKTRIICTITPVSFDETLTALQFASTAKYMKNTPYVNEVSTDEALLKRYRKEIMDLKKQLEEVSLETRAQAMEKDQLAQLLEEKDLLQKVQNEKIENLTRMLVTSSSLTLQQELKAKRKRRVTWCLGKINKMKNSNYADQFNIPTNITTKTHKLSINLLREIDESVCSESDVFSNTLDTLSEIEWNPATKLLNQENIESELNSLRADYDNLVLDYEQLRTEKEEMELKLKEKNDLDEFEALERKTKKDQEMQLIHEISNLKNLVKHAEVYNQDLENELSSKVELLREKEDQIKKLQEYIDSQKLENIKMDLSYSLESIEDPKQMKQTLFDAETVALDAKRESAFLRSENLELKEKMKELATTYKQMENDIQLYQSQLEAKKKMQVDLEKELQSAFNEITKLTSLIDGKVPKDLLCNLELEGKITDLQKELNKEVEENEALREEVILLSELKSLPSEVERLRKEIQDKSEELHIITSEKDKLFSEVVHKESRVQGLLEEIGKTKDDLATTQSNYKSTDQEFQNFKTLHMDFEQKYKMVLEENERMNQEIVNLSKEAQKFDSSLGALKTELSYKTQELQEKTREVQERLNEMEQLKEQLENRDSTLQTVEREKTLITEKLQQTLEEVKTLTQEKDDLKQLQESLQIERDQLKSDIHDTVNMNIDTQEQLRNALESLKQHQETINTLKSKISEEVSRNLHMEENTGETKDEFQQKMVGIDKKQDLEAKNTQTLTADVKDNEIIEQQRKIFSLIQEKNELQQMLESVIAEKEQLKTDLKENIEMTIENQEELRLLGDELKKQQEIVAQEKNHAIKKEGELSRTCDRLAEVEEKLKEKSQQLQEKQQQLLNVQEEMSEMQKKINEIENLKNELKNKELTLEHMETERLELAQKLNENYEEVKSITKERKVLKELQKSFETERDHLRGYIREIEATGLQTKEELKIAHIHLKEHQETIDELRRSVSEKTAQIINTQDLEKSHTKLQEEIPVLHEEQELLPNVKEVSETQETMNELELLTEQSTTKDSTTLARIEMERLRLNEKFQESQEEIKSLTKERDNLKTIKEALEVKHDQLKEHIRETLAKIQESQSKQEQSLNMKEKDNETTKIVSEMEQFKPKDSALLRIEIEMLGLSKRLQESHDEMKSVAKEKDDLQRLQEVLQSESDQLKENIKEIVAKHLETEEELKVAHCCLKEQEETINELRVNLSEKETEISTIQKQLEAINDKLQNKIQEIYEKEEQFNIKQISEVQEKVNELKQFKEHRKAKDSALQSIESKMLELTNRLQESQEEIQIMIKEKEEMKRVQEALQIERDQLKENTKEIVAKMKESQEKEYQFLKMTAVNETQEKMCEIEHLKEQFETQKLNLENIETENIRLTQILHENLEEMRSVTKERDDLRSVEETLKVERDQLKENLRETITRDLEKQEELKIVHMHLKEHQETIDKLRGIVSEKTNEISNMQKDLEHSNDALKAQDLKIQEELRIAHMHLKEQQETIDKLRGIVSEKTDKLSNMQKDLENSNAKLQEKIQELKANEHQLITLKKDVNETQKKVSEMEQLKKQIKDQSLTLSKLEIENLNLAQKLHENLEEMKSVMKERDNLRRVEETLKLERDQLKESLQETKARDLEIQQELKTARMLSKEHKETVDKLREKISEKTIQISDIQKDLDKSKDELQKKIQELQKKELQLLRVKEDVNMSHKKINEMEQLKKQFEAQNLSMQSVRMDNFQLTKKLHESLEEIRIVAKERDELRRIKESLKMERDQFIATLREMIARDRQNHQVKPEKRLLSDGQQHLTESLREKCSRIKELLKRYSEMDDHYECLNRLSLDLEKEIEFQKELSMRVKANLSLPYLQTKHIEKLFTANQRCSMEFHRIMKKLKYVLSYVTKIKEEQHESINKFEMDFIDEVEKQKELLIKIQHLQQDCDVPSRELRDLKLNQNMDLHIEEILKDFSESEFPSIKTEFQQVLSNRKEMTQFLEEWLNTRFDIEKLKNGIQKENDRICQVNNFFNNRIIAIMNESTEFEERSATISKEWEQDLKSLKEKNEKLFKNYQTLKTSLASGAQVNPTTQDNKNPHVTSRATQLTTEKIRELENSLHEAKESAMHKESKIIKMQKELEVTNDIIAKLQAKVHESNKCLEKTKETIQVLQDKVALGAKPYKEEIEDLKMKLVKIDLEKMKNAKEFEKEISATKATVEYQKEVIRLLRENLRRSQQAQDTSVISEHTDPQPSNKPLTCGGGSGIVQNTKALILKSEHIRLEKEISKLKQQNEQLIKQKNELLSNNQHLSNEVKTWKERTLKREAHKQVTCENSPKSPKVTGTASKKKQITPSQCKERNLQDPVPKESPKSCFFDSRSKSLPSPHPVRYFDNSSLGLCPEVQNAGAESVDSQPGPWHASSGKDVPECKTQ

[4] = tested on: SK-N-FI; test: Anticancer activity against human SK-N-FI cells assessed as cell doubling measured for 72 hrs by DAPI staining based analysis; format: functional
[5] = tested on: T84; test: Anticancer activity against human T84 cells assessed as cell growth inhibition measured after 72 hrs by DAPI staining based analysis; format: functional
[6] = tested on: SH-4; test: Anticancer activity against human SH-4 cells assessed as cell growth inhibition measured after 72 hrs by DAPI staining based analysis; format: functional
[7] = tested on: CRO-AP2; test: Anticancer activity against human CRO-AP2 cells assessed as cell growth inhibition measured after 72 hrs by DAPI staining based analysis; format: functional
Summary of the method: (§1)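 Cells seeded, DAPI-stained DNA content of fixed cells read by imaging 24 h after seeding (T0), and again after a further 72 h exposure to a range of drug concentrations (T72). T72 values were normalized to T0. Curve fits gave the concentration producing 50% growth inhibition relative to T0 and Ymax (GI50).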

[8] = tested on: A549; test: Antitumor activity against human A549 cells in xenograft model assessed as tumor growth delay at 62.5 mg/kg relative to control; format: functional
[9] = tested on: MDA-MB-468; test: Anticancer activity against human MDA-MB-468 cells assessed as cell growth inhibition measured after 72 hrs by DAPI staining based analysis; format: functional
[10] = tested on: SNU-16; test: Anticancer activity against human SNU-16 cells assessed as cell growth inhibition measured after 72 hrs by DAPI staining based analysis; format: functional
[11] = tested on: HeLa; test: Anticancer activity against human HeLa cells assessed as cell doubling measured for 72 hrs by DAPI staining based analysis; format: functional
[12] = tested on: COLO 205; test: Antitumor activity against human COLO 205 cells in xenograft model assessed as tumor growth delay at 62.5 mg/kg relative to control; format: functional
[13] = tested on: DBTRG-05MG; test: Anticancer activity against human DBTRG-05MG cells assessed as cell growth inhibition measured after 72 hrs by DAPI staining based analysis; format: functional; summary of the method: as §1
[14] = tested on: ES-2; test: Anticancer activity against human ES2 cells assessed as cell doubling measured for 72 hrs by DAPI staining based analysis; format: functional
[15] = tested on: NCI-H1299; test: Antitumor activity against human NCI-H1299 cells in xenograft model assessed as difference between median time to endpoint time of treated versus control group at 62.5 mg/kg; format: functional
[16] = tested on: SW872; test: Anticancer activity against human SW872 cells assessed as cell growth inhibition measured after 72 hrs by DAPI staining based analysis; format: functional
[17] = tested on: SR; test: Anticancer activity against human SR cells assessed as cell doubling measured for 72 hrs by DAPI staining based analysis; format: functional
[18] = tested on: NCI-H82; test: Anticancer activity against human NCI-H82 cells assessed as cell growth inhibition measured after 72 hrs by DAPI staining based analysis; format: functional
[19] = tested on: HCC70; test: Anticancer activity against human HCC70 cells assessed as cell doubling measured for 72 hrs by DAPI staining based analysis; format: functional
[20] = tested on: TK-10; test: Anticancer activity against human TK-10 cells assessed as cell growth inhibition measured after 72 hrs by DAPI staining based analysis; format: functional
[21] = tested on: T47D; test: Anticancer activity against human T47D cells assessed as cell growth inhibition measured after 72 hrs by DAPI staining based analysis; format: functional
[22] = tested on: DU-4475; test: Anticancer activity against human DU-4475 cells assessed as cell growth inhibition measured after 72 hrs by DAPI staining based analysis; format: functional; summary of the method: as §1
[23] = tested on: C-4-II; test: Anticancer activity against human C-4-II cells assessed as cell growth inhibition measured after 72 hrs by DAPI staining based analysis; format: functional
Summary of the method: (§2)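 Cells were seeded, and DNA content at 24 h after seeding (T0) was read by imaging of fixed, DAPI-stained cells. Cells were then exposed to a range of drug concentrations for a further 72 h (T72) and DNA content was read again. T72 values were normalized to T0, and GI50 was taken from curve fits as the concentration giving 50% growth inhibition relative to T0 and Ymax.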

[24] = tested on: HCT-116; test: Antitumor activity against human HCT-116 cells in xenograft model assessed as difference between median time to endpoint time of treated versus control group at 125 mg/kg; format: functional
[25] = tested on: NCI-H460; test: Antitumor activity against human NCI-H460 cells in xenograft model assessed as difference between median time to endpoint time of treated versus control group at 125 mg/kg; format: functional
[26] = tested on: COLO 205; test: Antitumor activity against human COLO 205 cells in xenograft model assessed as difference between median time to endpoint time of treated versus control group at 62.5 mg/kg; format: functional
[27] = tested on: SN12C; test: Anticancer activity against human SN12C cells assessed as cell doubling measured for 72 hrs by DAPI staining based analysis; format: functional
[28] = tested on: HCC 2998; test: Anticancer activity against human HCC 2998 cells assessed as cell doubling measured for 72 hrs by DAPI staining based analysis; format: functional
[29] = tested on: HepG2; test: Anticancer activity against human HepG2 cells assessed as cell growth inhibition measured after 72 hrs by DAPI staining based analysis; format: functional
[30] = tested on: DU-145; test: Anticancer activity against human DU-145 cells assessed as cell growth inhibition measured after 72 hrs by DAPI staining based analysis; format: functional; summary of the method: as §1
[31] = tested on: SNU-398; test: Anticancer activity against human SNU-398 cells assessed as cell growth inhibition measured after 72 hrs by DAPI staining based analysis; format: functional
[32] = tested on: BC-3; test: Anticancer activity against human BC-3 cells assessed as cell growth inhibition measured after 72 hrs by DAPI staining based analysis; format: functional
Summary of the method: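 Cells were seeded and, after 24 h, DNA content was read as T0. Cells were then exposed to varying drug concentrations for a further 72 h (T72). Fixed cells were DAPI-stained and DNA content measured by automated imaging. T72 values were normalized to T0. GI50 is the concentration giving 50% growth inhibition between T0 and Ymax, obtained by curve fitting.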

[33] = tested on: SR; test: Anticancer activity against human SR cells assessed as cell growth inhibition measured after 72 hrs by DAPI staining based analysis; format: functional
[34] = tested on: HT-29; test: Antitumor activity against human HT-29 cells in xenograft model assessed as difference between median time to endpoint time of treated versus control group at 62.5 mg/kg; format: functional
[35] = tested on: OVCAR-5; test: Anticancer activity against human OVCAR-5 cells assessed as cell doubling measured for 72 hrs by DAPI staining based analysis; format: functional
[36] = tested on: NCI-H747; test: Anticancer activity against human NCI-H747 cells assessed as cell doubling measured for 72 hrs by DAPI staining based analysis; format: functional
[37] = tested on: HT-1376; test: Anticancer activity against human HT-1376 cells assessed as cell growth inhibition measured after 72 hrs by DAPI staining based analysis; format: functional
[38] = tested on: HCC70; test: Anticancer activity against human HCC70 cells assessed as cell growth inhibition measured after 72 hrs by DAPI staining based analysis; format: functional
[39] = tested on: CCF-STTG1; test: Anticancer activity against human CCF-STTG1 cells assessed as cell growth inhibition measured after 72 hrs by DAPI staining based analysis; format: functional; summary of the method: as §2

GI50 [2]: 47 nM
Ki [3]: 13 nM
GI50 [9]: 25 nM
GI50 [10]: 18 nM
GI50 [16]: 37 nM
GI50 [18]: 18 nM
GI50 [21]: 29 nM
GI50 [29]: 31 nM
GI50 [30]: 23 nM
GI50 [31]: 27 nM
GI50 [37]: 33 nM
Compound: CC(C)Oc1ccc(C(=O)N[C@H](CNC(=O)CN(C)C)Cc2ccc(-c3cn4cccc([C@H](C)O)c4n3)cc2)cc1Cl [GSK-923295A]
Activity [1]: 1.92
Activity [4]: 1.24
GI50 [5]: 75 nM
GI50 [6]: 44 nM
GI50 [7]: 51 nM
Activity [8]: 11%
Activity [11]: 2.83
Activity [12]: 122%
GI50 [13]: 17 nM
Activity [14]: 3.69
Time [15]: 3.3 days
Activity [17]: 2.84
Activity [19]: 1.35
GI50 [20]: 49 nM
GI50 [22]: 147 nM
GI50 [23]: 46 nM
Time [24]: 10.4 days
Time [25]: 37.2 days
Time [26]: 24.9 days
Activity [27]: 2.47
Activity [28]: 2.76
GI50 [32]: 88 nM
GI50 [33]: 29 nM
Time [34]: 2.7 days
Activity [35]: 2.84
Activity [36]: 2.19
GI50 [38]: 24 nM
GI50 [39]: 24 nM
